Measured values taken from BindingDB's records for PubMed 35512565 (Baylor College of Medicine, 2022).

Target: Histone acetyltransferase p300 (Homo sapiens, UniProt Q09472)
Assay: Inhibition of human p300 HAT domain (1195 to 1673 residues) using histone H3 peptide and acetyl-coA as substrates preincubated for 10 mins followed by substrate addition and measured after 30 mins by beckman scintillation counting analysis
Procedure, shortened: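 Recombinant human p300 HAT domain (10 nM) was preincubated with a dilution series of inhibitor for 10 min at 25 °C in 50 mM phosphate buffer, pH 7.0, with 0.01% Brij-35. The reaction was started with histone H3(1-21) peptide (20 μM) and Ac-CoA (1 μM ³H-Ac-CoA plus 19 μM unlabelled) and run 30 min at 25 °C. It was stopped with formic acid, spotted on P81 paper, washed 3× with 50 mM NaHCO₃, and counted by scintillation. IC50 came from a sigmoidal fit, mean of ≥3 experiments.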

Histone acetyltransferase p300, sequence (Q09472 whole entry, the tested form may be a part): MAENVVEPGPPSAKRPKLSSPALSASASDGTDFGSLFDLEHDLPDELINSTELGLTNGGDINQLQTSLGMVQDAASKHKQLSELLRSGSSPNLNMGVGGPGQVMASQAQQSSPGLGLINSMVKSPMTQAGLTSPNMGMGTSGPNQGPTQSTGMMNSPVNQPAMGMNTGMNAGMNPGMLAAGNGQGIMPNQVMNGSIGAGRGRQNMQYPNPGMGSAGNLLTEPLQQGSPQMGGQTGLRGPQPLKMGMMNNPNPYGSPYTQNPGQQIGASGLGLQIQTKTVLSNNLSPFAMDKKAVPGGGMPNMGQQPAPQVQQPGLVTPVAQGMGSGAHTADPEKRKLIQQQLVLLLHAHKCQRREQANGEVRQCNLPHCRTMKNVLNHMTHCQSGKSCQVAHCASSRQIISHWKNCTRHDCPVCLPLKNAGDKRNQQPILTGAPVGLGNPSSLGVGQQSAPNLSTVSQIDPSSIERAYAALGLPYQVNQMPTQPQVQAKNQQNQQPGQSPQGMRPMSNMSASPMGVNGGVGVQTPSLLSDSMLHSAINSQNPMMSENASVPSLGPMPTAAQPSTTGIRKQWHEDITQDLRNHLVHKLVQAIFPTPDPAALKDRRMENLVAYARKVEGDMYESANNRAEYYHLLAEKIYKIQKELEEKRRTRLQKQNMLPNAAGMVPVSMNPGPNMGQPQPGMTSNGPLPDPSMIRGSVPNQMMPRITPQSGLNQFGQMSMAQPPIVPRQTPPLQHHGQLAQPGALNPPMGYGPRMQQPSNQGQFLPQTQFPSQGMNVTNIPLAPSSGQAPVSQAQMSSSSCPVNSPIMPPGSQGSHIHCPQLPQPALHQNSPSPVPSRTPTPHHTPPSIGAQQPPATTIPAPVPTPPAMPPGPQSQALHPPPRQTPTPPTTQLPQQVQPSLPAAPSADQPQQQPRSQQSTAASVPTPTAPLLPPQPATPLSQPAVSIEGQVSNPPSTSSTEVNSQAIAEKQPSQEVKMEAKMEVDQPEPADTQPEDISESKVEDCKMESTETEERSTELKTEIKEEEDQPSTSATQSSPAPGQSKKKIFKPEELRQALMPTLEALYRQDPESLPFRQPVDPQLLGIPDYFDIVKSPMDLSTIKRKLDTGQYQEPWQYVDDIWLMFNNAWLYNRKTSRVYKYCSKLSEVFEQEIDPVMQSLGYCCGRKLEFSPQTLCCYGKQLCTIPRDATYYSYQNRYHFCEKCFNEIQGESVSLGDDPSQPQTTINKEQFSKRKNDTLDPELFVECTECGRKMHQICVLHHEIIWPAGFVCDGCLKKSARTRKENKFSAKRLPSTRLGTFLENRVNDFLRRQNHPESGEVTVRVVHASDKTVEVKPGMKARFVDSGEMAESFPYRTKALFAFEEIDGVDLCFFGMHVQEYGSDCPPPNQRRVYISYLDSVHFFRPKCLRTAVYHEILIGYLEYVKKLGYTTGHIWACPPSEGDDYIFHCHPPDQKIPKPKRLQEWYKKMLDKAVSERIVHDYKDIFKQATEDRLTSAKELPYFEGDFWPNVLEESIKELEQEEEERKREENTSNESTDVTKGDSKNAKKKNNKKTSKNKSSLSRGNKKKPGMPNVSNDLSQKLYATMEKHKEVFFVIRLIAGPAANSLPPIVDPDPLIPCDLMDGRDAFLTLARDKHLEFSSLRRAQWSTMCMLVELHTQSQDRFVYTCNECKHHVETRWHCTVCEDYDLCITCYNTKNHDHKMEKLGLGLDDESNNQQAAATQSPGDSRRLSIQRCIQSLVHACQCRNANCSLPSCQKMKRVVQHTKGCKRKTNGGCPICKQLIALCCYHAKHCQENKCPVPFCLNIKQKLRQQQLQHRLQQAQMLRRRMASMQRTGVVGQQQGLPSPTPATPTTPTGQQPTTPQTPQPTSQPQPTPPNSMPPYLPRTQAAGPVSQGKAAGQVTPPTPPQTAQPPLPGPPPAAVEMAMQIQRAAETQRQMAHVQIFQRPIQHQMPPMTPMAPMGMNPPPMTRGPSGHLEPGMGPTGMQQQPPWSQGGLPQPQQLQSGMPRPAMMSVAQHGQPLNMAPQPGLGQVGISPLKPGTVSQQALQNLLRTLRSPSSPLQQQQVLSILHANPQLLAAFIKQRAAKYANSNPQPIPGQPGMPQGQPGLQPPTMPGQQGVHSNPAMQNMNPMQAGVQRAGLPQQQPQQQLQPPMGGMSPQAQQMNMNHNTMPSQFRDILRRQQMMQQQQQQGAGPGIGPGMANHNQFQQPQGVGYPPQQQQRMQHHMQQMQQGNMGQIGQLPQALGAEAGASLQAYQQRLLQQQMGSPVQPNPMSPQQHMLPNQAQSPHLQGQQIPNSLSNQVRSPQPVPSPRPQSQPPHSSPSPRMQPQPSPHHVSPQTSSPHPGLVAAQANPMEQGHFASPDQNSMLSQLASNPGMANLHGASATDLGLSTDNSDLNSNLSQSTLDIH

IC50: 10 µM
Compound: Brc1ccc(-c2ncc(OCC3CCNCC3)nc2-c2ccc(Br)c(Br)c2)cc1Br
